Experimental data reported in ChEMBL document CHEMBL1122336, “Aromatic amidines: comparison of their ability to block respiratory syncytial virus induced cell fusion and to inhibit plasmin, urokinase, thrombin, and trypsin” (J Med Chem, 1983).

How the values were obtained:
[1] = system: HEp-2; assay: Minimum concentration required for the complete blockage of virus induced cell […]; cytotoxic at 100 uM; assay type: functional, cell-based; details: Homo sapiens
[2] = molecular target: Plasminogen (Homo sapiens, UniProt P00747); assay: Inhibition constant against human plasminogen
Outline: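 Amidase assay with plasmin on N-benzoyl-DL-arginine p-nitroanilide (BAPNA), run at pH 7.6 and 37 °C. Ki was derived from a Dixon plot of reciprocal initial velocities against inhibitor concentrations at two substrate levels.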

[3] = molecular target: Prothrombin (Bos taurus, UniProt P00735); assay: Inhibition constant against bovine thrombin
[4] = molecular target: T1, Serine protease 1 (Bos taurus, UniProt P00760); assay: Inhibition constant against bovine trypsin
T1 sequence (P00760 whole entry): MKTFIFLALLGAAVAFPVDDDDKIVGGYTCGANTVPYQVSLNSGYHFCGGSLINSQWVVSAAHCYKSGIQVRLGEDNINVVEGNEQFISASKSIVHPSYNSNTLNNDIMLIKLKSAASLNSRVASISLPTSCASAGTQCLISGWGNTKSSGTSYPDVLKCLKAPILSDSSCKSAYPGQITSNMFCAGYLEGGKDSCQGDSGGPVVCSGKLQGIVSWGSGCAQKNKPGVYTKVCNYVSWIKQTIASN

[5] = molecular target: T2, Urokinase-type plasminogen activator (Homo sapiens, UniProt P00749); assay: Inhibition constant against Urokinase
[6] = system: HEp-2; assay: Minimum concentration required for the complete blockage of virus induced cell […]; NB means no blockage of cell fusion at the highest concentration where there is cytotoxicity at 100 uM; assay type: functional, cell-based; details: Homo sapiens
[7] = molecular target: T2, Urokinase-type plasminogen activator; assay: Inhibition constant against Urokinase; nonlinear kinetics
Outline: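 Amidase assay with urokinase on the substrate L-pyroglutamylglycyl-L-arginine p-nitroanilide (S-2444), run at pH 8.1 and 37 °C. Ki was read from a Dixon plot: the reciprocal of initial velocity was plotted against inhibitor concentration at two substrate concentrations.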

[8] = system: HEp-2; assay: Minimum concentration required for the complete blockage of virus induced cell division.; assay type: functional, cell-based; details: Homo sapiens
Outline: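 HEp-2 cells (MEM + 10% FBS, passages 370–376, mycoplasma-free) seeded to ~10^6 cells/well at 72 h; RS virus A2 strain adsorbed at 0.1 MOI for 2 h at 36 °C. Wells rinsed, then given inhibitor at 100, 10, 1.0, 0.5 or 0.1 in MEM with 2% FBS and 1% Me2SO. Fusion blockage and toxicity scored at 72 h.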

[9] = system: HEp-2; assay: Minimum concentration required for the complete blockage of virus induced cell […]; NB means no blockage of cell fusion at the highest concentration where there is cytotoxicity at 10 uM; assay type: functional, cell-based; details: Homo sapiens

Chain of Plasminogen (P00747 97-580 limits assumed): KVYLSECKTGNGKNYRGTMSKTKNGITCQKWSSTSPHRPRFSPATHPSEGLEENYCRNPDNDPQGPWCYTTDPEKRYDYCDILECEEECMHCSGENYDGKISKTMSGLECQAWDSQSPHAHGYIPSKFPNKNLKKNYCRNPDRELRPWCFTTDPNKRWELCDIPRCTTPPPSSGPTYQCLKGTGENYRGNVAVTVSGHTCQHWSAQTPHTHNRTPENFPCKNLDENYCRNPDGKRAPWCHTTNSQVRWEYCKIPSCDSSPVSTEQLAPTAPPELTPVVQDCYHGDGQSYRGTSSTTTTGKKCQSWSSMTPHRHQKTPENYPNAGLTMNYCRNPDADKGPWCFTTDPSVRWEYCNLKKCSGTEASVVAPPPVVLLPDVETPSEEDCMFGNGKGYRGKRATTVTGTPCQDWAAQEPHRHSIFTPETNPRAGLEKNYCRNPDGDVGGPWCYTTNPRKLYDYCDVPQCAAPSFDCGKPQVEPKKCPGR
Chain of Plasminogen (P00747 581-810 limits assumed): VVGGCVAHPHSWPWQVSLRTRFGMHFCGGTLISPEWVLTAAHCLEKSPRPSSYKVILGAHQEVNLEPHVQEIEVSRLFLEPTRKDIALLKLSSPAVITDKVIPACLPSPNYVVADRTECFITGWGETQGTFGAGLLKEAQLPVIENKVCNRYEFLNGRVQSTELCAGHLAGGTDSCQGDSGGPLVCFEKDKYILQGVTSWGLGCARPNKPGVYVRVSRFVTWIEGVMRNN

| SMILES | Concentration [1] | Ki [2] | Ki [3] | Ki [4] | Ki [5] | Concentration [6] | Ki [7] | Concentration [8] | Concentration [9] |
| --- | --- | --- | --- | --- | --- | --- | --- | --- | --- |
| N=C(N)c1ccc(Cn2ccc3cc(C(=N)N)ccc32)c(Cl)c1 | 10 µM | > 700 µM | 47.8 µM | 5.31 µM |  |  |  |  |  |
| N=C(N)c1ccc(OCCOc2ccc(-c3nc4cc(C(=N)N)ccc4[nH]3)cc2)cc1 | 10 µM |  |  |  |  |  |  |  |  |
| N=C(N)c1ccc(OCCOc2ccc(-c3nc4ccc(C(=N)N)cc4[nH]3)cc2)cc1 |  | 3.9 µM |  |  | 12 µM |  |  |  |  |
| N=C(N)c1ccc2c(ccn2Cc2ccc([N+](=O)[O-])cc2N)c1 | 10 µM | 100 µM | 4.8 µM | 5.31 µM | 40 µM |  |  |  |  |
| N=C(N)c1ccc2c(ccn2Cc2cccc([N+](=O)[O-])c2)c1 | 10 µM | > 100 µM | 6.39 µM | 7.77 µM |  |  |  |  |  |
| N=C(N)c1ccc2[nH]c(Oc3ccc(-c4nc5cc(C(=N)N)ccc5[nH]4)cc3)nc2c1 |  | ~200 µM | 3.94 µM | 4.67 µM |  | Cytotoxic | nonlinear kinectics |  |  |
| N=C(N)c1ccc(Cn2ccc3cc(C(=N)N)ccc32)cc1 | 10 µM | 60 µM | 24.8 µM | 3.18 µM |  |  |  |  |  |
| N=C(N)c1ccc(OCCCOc2ccc(-c3nc4cc(C(=N)N)ccc4[nH]3)cc2)cc1 | 10 µM |  |  |  |  |  |  |  |  |
| N=C(N)c1ccc2c(ccn2Cc2cccc(N)c2)c1 |  | 164 µM | 15.4 µM | 16.8 µM |  | Cytotoxic |  |  |  |
| N=C(N)c1ccc(OCCCOc2ccc(-c3nc4ccc(C(=N)N)cc4[nH]3)cc2)cc1 |  | 8.19 µM |  |  | 17.8 µM |  |  |  |  |
| N=C(N)c1ccc(Cn2ccc3cc([N+](=O)[O-])ccc32)cc1 |  | > 400 µM | 164 µM | 3.44 µM | > 200 µM | Cytotoxic |  |  |  |
| CCC(=O)c1cc2ccc(C(=N)N)cc2[nH]1 |  | 61.5 µM | 55 µM | 15.3 µM | 40.3 µM | Cytotoxic |  |  |  |
| N=C(N)c1cccc(Cn2ccc3cc(C(=N)N)ccc32)c1 | 10 µM | 65.6 µM | 22.4 µM | 8.29 µM |  |  |  |  |  |
| N=C(N)c1ccc2nc(Cc3nc4ccc(C(=N)N)cc4[nH]3)[nH]c2c1 |  | 2.65 µM |  |  |  |  |  | 0.5 µM |  |
| N=C(N)c1ccc2c(ccn2Cc2ccccc2)c1 |  | 844 µM | 20.1 µM | 15.4 µM | 191 µM | Cytotoxic |  |  |  |
| N=C(N)c1ccc2c(C(=O)C(F)(F)F)c[nH]c2c1 |  | > 1000 µM | 1510 µM | > 1000 µM | > 100 µM | Cytotoxic |  |  |  |
| N=C(N)c1ccc2c(ccn2CCCCn2ccc3cc(C(=N)N)ccc32)c1 | 10 µM | 2.93 µM | 11.1 µM | 3.2 µM | 9.96 µM |  |  |  |  |
| Cn1ccc2cc(C(=N)N)ccc21 |  | > 1000 µM | 35.2 µM | 85.3 µM | 196 µM |  |  |  |  |
| N=C(N)c1ccc(OCCCCOc2ccc(-c3nc4cc(C(=N)N)ccc4[nH]3)cc2)cc1 |  |  |  |  |  |  |  |  | Cytotoxic |
| N=C(N)c1ccc2c(C(=O)c3ccccc3)c[nH]c2c1 |  | > 200 µM | 176 µM | > 100 µM | 267 µM | Cytotoxic |  |  |  |
| CCn1ccc2cc(C(=N)N)ccc21 | 10 µM | > 400 µM | 42.8 µM | 137 µM | 280 µM |  |  |  |  |
| N=C(N)c1ccc(Cn2ccc3ccccc32)cc1 | 1 µM | 111 µM | 13.1 µM |  |  |  |  |  |  |
| CC(=O)c1c[nH]c2cc(C(=N)N)ccc12 |  | > 1000 µM | 1890 µM | > 1000 µM | > 100 µM | Cytotoxic |  |  |  |
| N=C(N)c1ccc(OCCCCOc2ccc(-c3nc4ccc(C(=N)N)cc4[nH]3)cc2)cc1 |  | 8.18 µM |  |  | 4.47 µM |  |  |  |  |
| N=C(N)c1ccc2c(C=O)c[nH]c2c1 |  | 43 µM | > 1000 µM | 25.5 µM | 10.6 µM |  |  |  |  |
| N=C(N)c1ccc(OCCCCCOc2ccc(-c3nc4cc(C(=N)N)ccc4[nH]3)cc2)cc1 |  | 3.83 µM |  |  | 8 µM |  |  |  | Cytotoxic |
| N=C(N)c1ccc2[nH]ccc2c1 |  | 112 µM | 7.68 µM | 29.1 µM | 131 µM |  |  |  |  |
